Screens from PubChem BioAssay.
The list is not random: actives were taken first. Their share in the collection is about 2.6%.
RAD54 branch: inhibitors of human RAD54 branch migration, primary screen, biochemical, fluorescence, single point. DNA repair and recombination protein RAD54-like (Homo sapiens), Q92698. RAD54 Holliday junction branch migration, FAM/BHQ fluorescence. inhibition, % at 10.4 µM. hit rate 0.14% among 360,000;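 active = mean normalized replicate activity at least 40 and at least half of replicates scoring 40 or more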;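 also: 0% = median of neutral control wells and 100% = median of positive control wells; inhibitors cause a drop in the FAM fluorescence signal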
Target sequence (Q92698 whole entry, looked up): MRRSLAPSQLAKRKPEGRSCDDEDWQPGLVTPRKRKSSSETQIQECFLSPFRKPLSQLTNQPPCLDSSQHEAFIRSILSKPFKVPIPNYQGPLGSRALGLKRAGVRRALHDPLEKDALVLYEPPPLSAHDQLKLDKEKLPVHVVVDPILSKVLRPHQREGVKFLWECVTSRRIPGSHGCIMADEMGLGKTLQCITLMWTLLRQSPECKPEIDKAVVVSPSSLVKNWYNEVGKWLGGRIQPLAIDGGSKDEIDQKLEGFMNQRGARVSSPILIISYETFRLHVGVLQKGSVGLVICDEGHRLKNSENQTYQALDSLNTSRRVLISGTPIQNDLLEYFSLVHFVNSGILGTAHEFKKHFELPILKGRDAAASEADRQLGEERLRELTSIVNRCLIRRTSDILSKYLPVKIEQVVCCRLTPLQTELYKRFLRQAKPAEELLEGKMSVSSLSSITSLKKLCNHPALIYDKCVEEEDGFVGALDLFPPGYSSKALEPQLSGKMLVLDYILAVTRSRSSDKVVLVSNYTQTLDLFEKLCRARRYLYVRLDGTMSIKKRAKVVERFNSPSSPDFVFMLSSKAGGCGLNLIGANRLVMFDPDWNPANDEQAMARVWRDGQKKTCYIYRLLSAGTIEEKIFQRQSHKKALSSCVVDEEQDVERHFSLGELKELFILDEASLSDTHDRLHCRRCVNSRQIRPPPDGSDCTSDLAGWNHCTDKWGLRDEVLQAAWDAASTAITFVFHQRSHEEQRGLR
Ecoli rRNA inh: reduced GFP signal of wild-type E. coli, primary screen, bacterial rRNA inhibitor project, GFP/RFP fluorescence, OD600, single point | GFP signal change (wild-type ribosome), % (concentration not given with the values) | E. coli WT GFP vs humanized-ribosome RFP mutants, 24 h; stronger effect = lower value; DMSO median 0, no signal -100 | hit rate 1.6% among 350,000 | AID 720706, 2013;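 active = significant combined selectivity score with lowered wild-type GFP, culture density cut under 30%, mutant RFP and density less affected; inactive = any of these conditions unmet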
AF4-AF9 inh: inhibitors of AF4 peptide binding to AF9, primary screen, biochemical, AlphaScreen, biotin-AF4 peptide, FLAG-AF9, single point; Protein AF-9 (Homo sapiens), P42568; inhibition, % at 10 µM; hit rate 0.47% among 350,000; AID 651704, 2012;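 active = every replicate reaching a set inhibition limit, whatever the replicate mean, cut at about 25% in these data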;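 also: 0% = plate neutral control median and 100% = total signal loss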
RAD52 anneal inh: RAD52 DNA annealing inhibitors, primary screen, biochemical, FRET, single point, set 2 | inhibition, % at 18.7 µM | hit rate 0.46% among 360,000 | recombinant RAD52 DNA annealing, FRET fluorescence | AID 651710, 2012 | DNA repair protein RAD52 homolog (Homo sapiens), P43351;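 active = every replicate showing at least 50% inhibition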
INS-1E GSIS act: GLuc luminescence reporter in INS-1E cells, primary screen for activators of glucose-dependent secretion of insulin. hit rate 0.61% among 370,000. AID 743287, 2014. INS-1E GLuc reporter insulin secretion, 2-3 h. activation, % at 16.6 µM;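 active = lowest replicate activation of at least 40%, so every replicate reaches that level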;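 also: 0% = median of neutral control wells and 100% = median of IBMX positive control wells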
E-sel inducer: E-selectin induction in HUVECs, primary screen, imaging, HUVEC, immunofluorescence imaging, single point; hit rate 0.37% among 260,000; activation, % at 7.58 µM; P16581; normalized: neutral wells 0, TNF-alpha wells 100; AID 686992, 2013;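 active = mean E-selectin-positive cell signal at least 10% of the positive control, reached in at least 60% of replicates, without over 20% cell loss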
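Assay system: HUVEC, human umbilical vein endothelial cells / Amount: 3,000 HUVEC/well / Controls: TNF-alpha positive control, DMSO neutral control / Compound dosing: single concentration / Medium: EGM-2 over gelatin coat / Evaluation: percent E-selectin-positive cells / Signal: immunofluorescence imaging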
* marks the source's active call; other numbers are inactive results; ? = inconclusive; · = not tested or not shown; ! = not confirmed by another sample.

SMILES | RAD54 branch | Ecoli rRNA inh | AF4-AF9 inh | RAD52 anneal inh | INS-1E GSIS act | E-sel inducer
CC(C)c1ccc(C(=O)Nc2nnc(S(=O)(=O)N3CCCCC3)s2)cc1 | -3.7 | 0.4 | 6.3 | -10.2 | 6.2 | 44.8*
NC(=O)C1CC(=O)N(Cc2ccc3c(c2)OCO3)C(=Nc2ccccc2)S1 (stereo unspecified) | -1.6 | -18.0* | 2.9 | -19.3 | -1.4 | ·
CC(C)NC(=O)N[C@H]1C=C[C@H](CC(=O)NCCCN(C)C)O[C@H]1CO | -4.6 | 0.2 | -1.1 | -14.1 | 6.8 | 0.0
C[C@H](CO)N1C[C@H](C)[C@H](CN(C)Cc2ccc(Cl)c(Cl)c2)Oc2c(NC(=O)c3nc4ccccc4s3)cccc2C1=O | 2.3 | 2.1 | 4.5 | 8.4 | -8.7 | -5.5
Cc1ccc(C(=O)c2c3ccccc3[n+]([O-])n2CCO)cc1 | 0.2 | 8.5 | -3.4 | -4.6 | 47.6* | 0.2
O=C(Nc1ccc(S(=O)(=O)Nc2ncccn2)cc1)c1cnc(Cl)c(Cl)c1 | · | 27.4 | -1.5 | -85.1 | 1.7 | 6.4
C[C@@H]1CN([C@H](C)CO)C(=O)c2cccc(NS(C)(=O)=O)c2O[C@H]1CN(C)Cc1ccncc1 | 2.1 | 2.3 | -2.1 | -10.6 | 5.5 | 124.6*
COc1ccc2c3c(n(C)c2c1)[C@H](CO)NCC31CN(Cc2cc(-c3ccccc3)on2)C1 | · | -8.2 | 40.1* | 80.0* | -2.5 | 0.0
CCCC/C=C/C(NC(=O)CCc1ccccc1)c1ccccc1 (stereo unspecified) | -8.8 | -1.4 | -2.9 | -72.6 | -32.1 | ·
COc1ccccc1C(=O)Nc1c2c(nn1-c1cccc(C)c1C)CS(=O)(=O)C2 | 5.9 | · | · | · | 58.5* | ·
Cc1ccc(NC(=O)[C@@H](Cc2ccccc2)NC(=O)[C@H]2O[C@@H](n3ccc(=O)[nH]c3=O)[C@H](O)[C@@H]2O)cc1C | · | 7.8 | · | 4.5 | 51.4* | ?
COc1ccc(/C=C/C(=O)Nc2ccc(NC(C)=O)cc2)cc1S(=O)(=O)N1CCOCC1 | 0.5 | -5.2 | -52.9 | -15.0 | -0.4 | 2.3
O=C(Cc1ccc(NC(=O)C2CCCN(C(=O)CCc3ccccc3)C2)cc1)Nc1cccc(C(=O)N2CCCCC2)c1 (stereo unspecified) | -4.9 | -5.0 | -0.1 | -97.3 | -14.0 | -2.0
CN1[C@@H]2c3ccc(-c4ccncc4)c(=O)n3C[C@H]1[C@H](CO)[C@H]2C(=O)NC1CCCCC1 | -6.2 | 0.1 | 2.7 | 0.6 | 4.9 | 0.3
CC12CCC(=O)N1C(C(=O)Nc1cc(Cl)ccc1N1CCOCC1)CS2 (stereo unspecified) | 5.6 | -16.5 | 1.1 | -13.4 | 0.3 | 135.4*
CC(C)N1CCc2c(sc(NC(=O)c3ccco3)c2C(N)=O)C1 | 30.5 | 14.3 | 0.1 | -39.7 | 30.1 | -0.8
COc1cccc(-c2ccc(C3[C@@H]4CN(Cc5cccc(F)c5)C[C@H]3N4)cc2)c1 (stereo partly specified) | · | -58.6 | 13.6 | 53.3* | 754.9*! | 0.1
O=C(NCCN1CCOCC1)c1ccc(/C=C2\Sc3ccccc3N(Cc3ccccc3F)C2=O)cc1 | -1.2 | -16.4 | 7.5 | -13.9 | 14.3 | ·
CC(=O)n1cc(N(C(=O)CCl)c2ccc([N+](=O)[O-])cc2)c2ccccc21 | -1.5 | -35.8* | 7.2 | -9.6 | -15.3 | ·
COc1ccc(CN(C)C[C@@H]2OCCCC[C@@H](C)Oc3ccc(NC(=O)Cc4ccccc4)cc3C(=O)N([C@H](C)CO)C[C@@H]2C)cc1 | 10.1 | 0.1 | · | · | -5.1 | -0.1
COc1cc(SC)ccc1C(=O)N1CCN(c2ccccc2F)CC1 | · | -23.8* | -3.0 | 3.6 | -22.3 | 6.4
CN(C)c1ccc(P(=O)(OCc2ccccc2)C(O)c2ccccc2)cc1 (stereo unspecified) | · | -20.1* | 1.5 | -11.0 | 31.1 | ·
CN(C)C(=O)c1ccc(-c2ccc3c(c2)[C@H]2[C@H](CCN2C(=O)C2CCC2)[C@H](CO)N3C)cc1 | -8.5 | -5.0 | -0.3 | -1.7 | -10.9 | 0.0
N#Cc1cccc(C#N)c1Oc1ccc(S(=O)(=O)Nc2ccc(Cl)cc2)cc1 | · | -38.2* | -1.8 | -14.0 | -33.1 | 0.0
O=C(NCCC1CCCCN1S(=O)(=O)c1ccc(F)cc1)C(=O)NCc1cccnc1 (stereo unspecified) | -0.9 | -2.3 | 0.8 | -8.1 | 49.7* | ·
SMILES | RAD54 branch | Ecoli rRNA inh | AF4-AF9 inh | RAD52 anneal inh | INS-1E GSIS act | E-sel inducer
CN1C(=O)c2cc(NC(=O)C3CCCC3)ccc2OC[C@H]2O[C@H](CC(=O)NCC(F)(F)F)CC[C@@H]21 | 2.9 | -0.2 | -1.0 | 1.0 | 1.8 | 0.2
O=C(NCc1ccco1)N1c2ccccc2Sc2ccccc21 | -2.9 | -24.0* | -33.4 | -15.3 | -19.4 | ·
Cc1ccc2nc(NC(=O)C3CCN(S(=O)(=O)c4cccs4)CC3)sc2c1 | -1.8 | · | · | · | -48.1 | ·
COc1cc(CNCc2ccccn2)ccc1OCc1c(Cl)cccc1Cl | -9.2 | -46.0* | ? | 0.7 | -12.9 | ·
Cc1ccnc(NC(=O)c2ccc(Cl)cc2Cl)n1 | · | 7.2 | -1.6 | -6.9 | 12.7 | 7.1
C[C@@H]1CN([C@H](C)CO)C(=O)c2cc(NC(=O)Nc3ccc(F)cc3)ccc2O[C@@H](C)CCCCO[C@@H]1CN(C)C(=O)C1CCCCC1 | -2.1 | 1.0 | 7.3 | -12.0 | -20.9 | 0.3
CC(C)[C@@H](C)NC(=O)N(C)C[C@H]1OCc2ccccc2-c2c(n(C)c3ccccc23)C(=O)N([C@H](C)CO)C[C@@H]1C | -1.6 | -5.1 | 6.9 | 14.2 | -29.8 | -0.4
COc1ccc(S(=O)(=O)N(C)C[C@H]2OCCCC[C@@H](C)Oc3ccc(NC(=O)CCC(F)(F)F)cc3C(=O)N([C@@H](C)CO)C[C@@H]2C)cc1 | -1.1 | -2.4 | -0.2 | -17.0 | -12.4 | 0.0
COc1ccc(-c2nc(C(=O)O)cs2)cc1OC | · | 3.4 | 0.9 | -11.3 | 71.4* | ·
COc1ccc(S(=O)(=O)Nc2ccc3c(c2)C(=O)N([C@@H](C)CO)C[C@H](C)[C@H](CN(C)S(=O)(=O)c2ccccc2)OCCCC[C@@H](C)O3)cc1 | · | -2.0 | -1.2 | 6.8 | -16.4 | 0.0
O=[N+]([O-])c1ccccc1/C=C\C=N\N1CCN(c2ccccc2)CC1 | 1.7 | -17.1 | 42.1* | -5.3 | -5.4 | ·
Cc1ccccc1CC1(CO)CCCN(Cc2ccccc2Cl)C1 (stereo unspecified) | -9.4 | -27.8* | -5.6 | -35.3 | -12.6 | 0.5
